Experimental data published in ChEMBL document CHEMBL1128681, “Studies on the monoamine oxidase (MAO)-catalyzed oxidation of phenyl-substituted 1-methyl-4-phenoxy-1,2,3,6-tetrahydropyridine derivatives: factors contributing to MAO-A and MAO-B selectivity” (J Med Chem, 1995).

Experiments:
[1] = substrate: Cc1ccccc1OC1=CCN(C)CC1; assay: (§1) Michaelis-Menten constant for Monoamine oxidase A-catalyzed oxidation (KM).
How it was run: (§2)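 MAO-A at 0.16 μM final, raised to 0.32 μM for one slowly oxidized substrate. The MAO-A preparation was diluted with 3 volumes of phosphate buffer just before use, and its activity was re-checked bimonthly with kynuramine at 30 °C. Substrates at 100–2000 μM in 100 mM sodium phosphate pH 7.4; initial rates by spectrophotometry. kcat and KM from double-reciprocal plots; kcat/KM as their ratio.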

[2] = substrate: CN1CC=C(Oc2ccc(Cl)cc2)CC1; assay: as §1; how it was run: as §2
[3] = substrate: CN1CC=C(Oc2cccc(-c3ccccc3)c2)CC1; assay: as §1; how it was run: as §2
[4] = substrate: COc1ccc(OC2=CCN(C)CC2)cc1; assay: as §1; how it was run: as §2
[5] = substrate: CN1CC=C(Cc2ccccc2)CC1; assay: as §1; how it was run: as §2
[6] = substrate: Cc1ccc(OC2=CCN(C)CC2)cc1; assay: as §1; how it was run: as §2
[7] = substrate: COc1cccc(OC2=CCN(C)CC2)c1; assay: as §1; how it was run: as §2
[8] = substrate: CN1CC=C(Oc2ccccc2Cl)CC1; assay: as §1; how it was run: as §2
[9] = substrate: CN1CC=C(Oc2cccc(Cl)c2)CC1; assay: as §1; how it was run: as §2
[10] = substrate: CN1CC=C(Oc2ccccc2[N+](=O)[O-])CC1; assay: as §1; how it was run: as §2
[11] = substrate: CN1CC=C(Oc2ccccc2-c2ccccc2)CC1; assay: as §1; how it was run: as §2
[12] = substrate: COc1ccccc1OC1=CCN(C)CC1; assay: as §1; how it was run: as §2
[13] = substrate: CN1CC=C(Oc2cccc([N+](=O)[O-])c2)CC1; assay: as §1; how it was run: as §2
[14] = substrate: Cc1cccc(OC2=CCN(C)CC2)c1; assay: as §1; how it was run: as §2
[15] = substrate: CN1CC=C(Oc2ccc([N+](=O)[O-])cc2)CC1; assay: as §1; how it was run: as §2
[16] = substrate: Cc1ccccc1OC1=CCN(C)CC1; assay: (§3) Michaelis-Menten constant for Monoamine oxidase B catalyzed oxidation (KM).; parameters: species or system Bos taurus
How it was run: (§4)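 MAO-B at 0.08 μM final; activity was calibrated with MPTP at 30 °C and the preparation was stored at –15 °C. Substrate range 100–2000 μM in 100 mM sodium phosphate pH 7.4, with spectrophotometric initial oxidation rates. KM and kcat derived from double-reciprocal plots, and kcat/KM calculated from them.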

[17] = substrate: CN1CC=C(Oc2ccc(Cl)cc2)CC1; assay: as §3; parameters: species or system Bos taurus; how it was run: as §4
[18] = substrate: CN1CC=C(Oc2cccc(-c3ccccc3)c2)CC1; assay: as §3; parameters: species or system Bos taurus; how it was run: as §4
[19] = substrate: COc1ccc(OC2=CCN(C)CC2)cc1; assay: as §3; parameters: species or system Bos taurus; how it was run: as §4
[20] = substrate: CN1CC=C(Cc2ccccc2)CC1; assay: as §3; parameters: species or system Bos taurus; how it was run: as §4
[21] = substrate: Cc1ccc(OC2=CCN(C)CC2)cc1; assay: as §3; parameters: species or system Bos taurus; how it was run: as §4
[22] = substrate: COc1cccc(OC2=CCN(C)CC2)c1; assay: as §3; parameters: species or system Bos taurus; how it was run: as §4
[23] = substrate: CN1CC=C(Oc2ccccc2Cl)CC1; assay: as §3; parameters: species or system Bos taurus; how it was run: as §4
[24] = substrate: CN1CC=C(Oc2cccc(Cl)c2)CC1; assay: as §3; parameters: species or system Bos taurus; how it was run: as §4
[25] = substrate: CN1CC=C(Oc2ccccc2[N+](=O)[O-])CC1; assay: as §3; parameters: species or system Bos taurus; how it was run: as §4
[26] = substrate: CN1CC=C(Oc2ccccc2-c2ccccc2)CC1; assay: as §3; parameters: species or system Bos taurus; how it was run: as §4
[27] = substrate: COc1ccccc1OC1=CCN(C)CC1; assay: as §3; parameters: species or system Bos taurus; how it was run: as §4
[28] = substrate: CN1CC=C(Oc2cccc([N+](=O)[O-])c2)CC1; assay: as §3; parameters: species or system Bos taurus; how it was run: as §4
[29] = substrate: Cc1cccc(OC2=CCN(C)CC2)c1; assay: as §3; parameters: species or system Bos taurus; how it was run: as §4
[30] = substrate: CN1CC=C(Oc2ccc([N+](=O)[O-])cc2)CC1; assay: as §3; parameters: species or system Bos taurus; how it was run: as §4

B1: Amine oxidase [flavin-containing] A (Homo sapiens) (protein)
chain: MENQEKASIAGHMFDVVVIGGGISGLSAAKLLTEYGVSVLVLEARDRVGGRTYTIRNEHVDYVDVGGAYVGPTQNRILRLSKELGIETYKVNVSERLVQYVKGKTYPFRGAFPPVWNPIAYLDYNNLWRTIDNMGKEIPTDAPWEAQHADKWDKMTMKELIDKICWTKTARRFAYLFVNINVTSEPHEVSALWFLWYVKQCGGTTRIFSVTNGGQERKFVGGSGQVSERIMDLLGDQVKLNHPVTHVDQSSDNIIIETLNHEHYECKYVINAIPPTLTAKIHFRPELPAERNQLIQRLPMGAVIKCMMYYKEAFWKKKDYCGCMIIEDEDAPISITLDDTKPDGSLPAIMGFILARKADRLAKLHKEIRKKKICELYAKVLGSQEALHPVHYEEKNWCEEQYSGGCYTAYFPPGIMTQYGRVIRQPVGRIFFAGTETATKWSGYMEGAVEAGERAAREVLNGLGKVTEKDIWVQEPESKDVPAVEITHTFWERNLPSVSGLLKIIGFSTSVTALGFVLYKYKLLPRS
- Km [1]: 108 µM
- kcat [1]: 4.5 s⁻¹
- kcat/Km [1]: 41700 M⁻¹ s⁻¹
- Km [2]: 63 µM
- kcat [2]: 3.15 s⁻¹
- kcat/Km [2]: 50100 M⁻¹ s⁻¹
- Km [3]: 232 µM
- kcat [3]: 21.5 s⁻¹
- kcat/Km [3]: 92800 M⁻¹ s⁻¹
- Km [4]: 47 µM
- kcat [4]: 1.22 s⁻¹
- kcat/Km [4]: 25800 M⁻¹ s⁻¹
- Km [5]: 103 µM
- kcat [5]: 0.467 s⁻¹
- kcat/Km [5]: 4600 M⁻¹ s⁻¹
- Km [6]: 129 µM
- kcat [6]: 1.3 s⁻¹
- kcat/Km [6]: 10000 M⁻¹ s⁻¹
- Km [7]: 176 µM
- kcat [7]: 8.2 s⁻¹
- kcat/Km [7]: 46600 M⁻¹ s⁻¹
- Km [8]: 83 µM
- kcat [8]: 3.4 s⁻¹
- kcat/Km [8]: 41000 M⁻¹ s⁻¹
- Km [9]: 82 µM
- kcat [9]: 5.97 s⁻¹
- kcat/Km [9]: 72800 M⁻¹ s⁻¹
- Km [10]: 306 µM
- kcat [10]: 6.83 s⁻¹
- kcat/Km [10]: 22300 M⁻¹ s⁻¹
- Km [11]: 426 µM
- kcat [11]: 4.08 s⁻¹
- kcat/Km [11]: 9580 M⁻¹ s⁻¹
- Km [12]: 75 µM
- kcat [12]: 0.95 s⁻¹
- kcat/Km [12]: 12700 M⁻¹ s⁻¹
- Km [13]: 174 µM
- kcat [13]: 4.95 s⁻¹
- kcat/Km [13]: 28500 M⁻¹ s⁻¹
- Km [14]: 212 µM
- kcat [14]: 7.18 s⁻¹
- kcat/Km [14]: 33900 M⁻¹ s⁻¹
- Km [15]: 169 µM
- kcat [15]: 1.37 s⁻¹
- kcat/Km [15]: 8050 M⁻¹ s⁻¹

B2: Amine oxidase [flavin-containing] B (Bos taurus) (protein)
chain: MSSKCDVVVVGGGISGMAAAKLLHDSGLNVIVLEARDRVGGRTYTLRNQKVKYVDLGGSYVGPTQNHILRLSKELGLETYKVNEVERLIHHTKGKSYPFRGSFPSVWNPITYLDHNNLWRTMDDMGREIPSDAPWKAPLAEQWDLMTMKELLDKICWTESSKQLAILFVNLCVTAEIHEVSALWFLWYVKQCGGTTRIFSTSNGGQERKFVGGSGQVSERIMDLLGDRVKLERPVIHIDQTGENVLVETLNHELYEAKYVISAVPPVLGMKIHFNPPLPMMRNQLITRVPLGSVIKSIVYYKEPFWRNMDYCGSMIIEGEEAPVAYALDDTKPDGSYPAIIGFILAHKARKLARLTKEERLKKLCDLYAKVLGSQEALHPVHYEEKNWCEEQYSGGCYTSYFPPGIMTQYGRVLRQPVGRIYFAGTETATHWSGYMEGAVEAGERAAREILHAMGKIPEDEIWLPEPESVDVPAKPITTTFLQRHLPSVPGLLKLIGLTTIFSATALGFLAHKRGLLVRI
- Km [16]: 98 µM
- kcat [16]: 2.92 s⁻¹
- kcat/Km [16]: 29700 M⁻¹ s⁻¹
- Km [17]: 254 µM
- kcat [17]: 5.93 s⁻¹
- kcat/Km [17]: 23400 M⁻¹ s⁻¹
- Km [18]: 346 µM
- kcat [18]: 3.67 s⁻¹
- kcat/Km [18]: 10600 M⁻¹ s⁻¹
- Km [19]: 474 µM
- kcat [19]: 5.9 s⁻¹
- kcat/Km [19]: 12400 M⁻¹ s⁻¹
- Km [20]: 180 µM
- kcat [20]: 10.7 s⁻¹
- kcat/Km [20]: 59700 M⁻¹ s⁻¹
- Km [21]: 106 µM
- kcat [21]: 3.57 s⁻¹
- kcat/Km [21]: 33600 M⁻¹ s⁻¹
- Km [22]: 337 µM
- kcat [22]: 4.05 s⁻¹
- kcat/Km [22]: 12000 M⁻¹ s⁻¹
- Km [23]: 220 µM
- kcat [23]: 3.02 s⁻¹
- kcat/Km [23]: 13700 M⁻¹ s⁻¹
- Km [24]: 308 µM
- kcat [24]: 3.73 s⁻¹
- kcat/Km [24]: 12200 M⁻¹ s⁻¹
- Km [25]: 86 µM
- kcat [25]: 1.13 s⁻¹
- kcat/Km [25]: 13100 M⁻¹ s⁻¹
- Km [26]: 691 µM
- kcat [26]: 1.52 s⁻¹
- kcat/Km [26]: 2200 M⁻¹ s⁻¹
- Km [27]: 313 µM
- kcat [27]: 5.7 s⁻¹
- kcat/Km [27]: 12400 M⁻¹ s⁻¹
- Km [28]: 105 µM
- kcat [28]: 2.47 s⁻¹
- kcat/Km [28]: 23500 M⁻¹ s⁻¹
- Km [29]: 116 µM
- kcat [29]: 3.37 s⁻¹
- kcat/Km [29]: 29100 M⁻¹ s⁻¹
- Km [30]: 443 µM
- kcat [30]: 1.4 s⁻¹
- kcat/Km [30]: 3180 M⁻¹ s⁻¹
